In ChEMBL document CHEMBL1145784, “Three dimensional pharmacophore modeling of human CYP17 inhibitors. Potential agents for prostate cancer therapy” (J Med Chem, 2003):

What was measured:
[1] = molecular target: T1, Steroid 17-alpha-hydroxylase/17,20 lyase (Homo sapiens, UniProt P05093); assay: In vitro cytochrome P450 17A1 inhibition was assayed using the rapid acetic acid releasing assay (AARA), utilizing intact P450c17-expressing Escherichia coli or P450c17-LNCaP cells as the enzyme source.
T1 sequence (P05093 whole entry): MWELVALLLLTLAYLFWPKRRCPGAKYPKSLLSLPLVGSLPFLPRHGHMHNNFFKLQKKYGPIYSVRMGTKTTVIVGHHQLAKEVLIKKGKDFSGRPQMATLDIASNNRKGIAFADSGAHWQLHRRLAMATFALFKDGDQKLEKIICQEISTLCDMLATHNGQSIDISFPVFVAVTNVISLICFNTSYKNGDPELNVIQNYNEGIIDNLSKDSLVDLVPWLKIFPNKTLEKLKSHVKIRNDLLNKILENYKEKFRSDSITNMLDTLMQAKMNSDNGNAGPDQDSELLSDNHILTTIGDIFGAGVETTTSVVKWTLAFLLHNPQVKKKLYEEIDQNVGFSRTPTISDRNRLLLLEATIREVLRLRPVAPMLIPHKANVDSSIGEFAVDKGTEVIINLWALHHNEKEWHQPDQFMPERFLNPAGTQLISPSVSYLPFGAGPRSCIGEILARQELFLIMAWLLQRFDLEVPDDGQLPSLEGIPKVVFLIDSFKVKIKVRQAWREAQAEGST
How it was run: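 Enzyme source was intact E. coli expressing P450c17 or P450c17-LNCaP cells. Substrate was [21-3H]-17α-hydroxypregnenolone, and CYP17 activity was read as tritiated acetic acid released by C-21 side-chain cleavage. Each compound was tested at five or more concentrations, in triplicate. IC50 was taken directly from plots of % inhibition versus concentration and reported as the mean of triplicate experiments.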

[2] = molecular target: T1, Steroid 17-alpha-hydroxylase/17,20 lyase; assay: In vitro Cytochrome P450 17A1 inhibition in rapid acetic acid releasing assay (AARA) using intact P450c17-expressing Escherichia coli or P450c17-LNCaP cells as the enzyme source at 1 mM
How it was run: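 Acetic acid releasing assay using intact P450c17-expressing E. coli or P450c17-LNCaP cells with [21-3H]-17α-hydroxypregnenolone as substrate. Activity was read as tritiated acetic acid formed from C-21 side-chain cleavage. Percent inhibition was recorded at a single inhibitor concentration of 1 mM.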

[3] = molecular target: T1, Steroid 17-alpha-hydroxylase/17,20 lyase

Compound | IC50 [1] [µM] | further results
C/C(=N/O)C1=CC=C2[C@@H]3CCC4=CC(=O)CC[C@]4(C)[C@H]3CC[C@]12C | 1.7 | 
C/C(=N/O)[C@@]1(O)CC[C@H]2[C@@H]3CC=C4C[C@@H](O)CC[C@]4(C)[C@H]3CC[C@@]21C | 12 | 
C[C@]12CC[C@@H](O)CC1=CC[C@@H]1[C@@H]2CC[C@]2(C)C(=C/C=N/O)CC[C@@H]12 | 0.32 | 
C[C@]12CC[C@H](O)CC1=CCC1C2CC[C@@]2(C)C1CC[C@H]2c1ccncn1 (some centres undefined) | 0.225 | 
C[C@]12CCC3C(CC=C4C[C@@H](O)CC[C@@]43C)C1C/C(=N\O)C2 (some centres undefined) | 0.628 | 
C[C@]12CC[C@H](O)CC1=CCC1C2CC[C@]2(C)C(n3nccn3)=CCC12 (some centres undefined) | 3.7 | 
C[C@]12CCC(=O)C=C1CCC1C2CC[C@]2(C)C(n3cncn3)=CCC12 (some centres undefined) | 1.2 | 
C[C@]12CC[C@H](O)CC1=CCC1C2CC[C@]2(C)C(n3cnnn3)=CCC12 (some centres undefined) | 2.6 | 
C[C@]12CCC(=O)C=C1CCC1C2CC[C@]2(C)C(n3ccnc3)=CCC12 (some centres undefined) | 0.15 | 
C[C@]12CC[C@H](O)CC1=CCC1C2CC[C@]2(C)C(n3cncn3)=CCC12 (some centres undefined) | 0.8 | 
CC(=O)O[C@H]1CCC2C3C=CC4=CC(=O)C=C[C@]4(C)C3CC[C@@]21C (some centres undefined) | 0.66 | 
C=C1C[C@@]2(C)C(=CC1=O)CCC1C2CC[C@@]2(C)C1CC[C@]2(C)OC(C)=O (some centres undefined) | 0.562 | 
C[C@]12CC[C@H](O)CC1=CCC1C2CC[C@]2(C)C(c3cncnc3)=CCC12 (some centres undefined) | 0.5 | 
C[C@]12CCC3C(CC=C4C[C@@H](O)CC[C@@]43C)C1CCC2C/C=N/O (some centres undefined) | 0.45 | 
C[C@]12CCC(=O)C=C1CCC1C2CC[C@]2(C)C(n3cnc4ccccc43)=CCC12 (some centres undefined) | 0.915 | 
CS(=O)(=O)Nc1cc(Cc2cc(NS(C)(=O)=O)cc(C(F)(F)F)c2)cc(C(F)(F)F)c1 |  | inhibition at 1000 µM [2]: ~25%
C[C@]12CCC(=O)C=C1CCC1C2CC[C@]2(C)C(n3ccnn3)=CCC12 (some centres undefined) | 0.387 | 
C[C@]12CC[C@H](O)CC1=CCC1C2CC[C@]2(C)C(=N/N)/C(=N/O)CC12 (some centres undefined) | 5.9 | 
C[C@]12CC[C@H](O)CC1=CCC1C2CC[C@]2(C)C(n3ccnn3)=CCC12 (some centres undefined) | 0.377 | 
C[C@]12CCC(=O)C=C1CCC1C2CC[C@]2(C)C(c3ccno3)=CCC12 (some centres undefined) | 1 | 
CC(CCC(=O)OC1CC2CC=CC1C2)[C@H]1CCC2C3CC=C4C[C@@H](O)CC[C@]4(C)C3CCC21 (some centres undefined) | 0.617 | 
C[C@]12CC[C@H](O)CC1=CCC1C2CC[C@]2(C)C(n3ncnn3)=CCC12 (some centres undefined) | 1.4 | 
C[C@]12CC[C@H](O)CC1=CC[C@@H]1[C@@H]2CC[C@]2(C)C(c3cccnc3)=CC[C@@H]12 [ABIRATERONE] | 0.8 | 
c1ccc(-c2ccc(C(c3ccccc3)n3ccnc3)cc2)cc1 (centres undefined) [BIFONAZOLE] |  | Ki [3]: 0.0565 µM
Clc1ccc(COC(Cn2ccnc2)c2ccc(Cl)cc2Cl)cc1 (centres undefined) [ECONAZOLE] |  | Ki [3]: 0.325 µM
Clc1ccc(COC(Cn2ccnc2)c2ccc(Cl)cc2Cl)c(Cl)c1 (centres undefined) [MICONAZOLE] |  | Ki [3]: 0.243 µM
C[C@]12CC[C@H](O)CC1=CCC1C2CC[C@]2(C)/C(=N/NC(N)=O)CCC12 (some centres undefined) [NRB 03731] | 0.178 | 
CCC(=O)O[C@H]1CC[C@H]2[C@@H]3CCC4=CC(=O)CC[C@]4(C)[C@H]3CC[C@]12C [TESTOSTERONE PROPIONATE] | 0.056 | 
Clc1ccc(C(Cn2ccnc2)OCc2ccsc2Cl)c(Cl)c1 (centres undefined) [TIOCONAZOLE] |  | Ki [3]: 0.505 µM
